From ChEMBL document CHEMBL2417481, “Regioselective synthesis of 6-substituted-2-amino-5-bromo-4(3H)-pyrimidinones and evaluation of their antiviral activity” (Eur J Med Chem, 2013)

How the values were obtained:
[1] = test system: Human alphaherpesvirus 1; test: Antiviral activity against Herpes simplex virus-1 KOS infected in human HEL cells assessed as reduction in virus-induced cytopathogenicity; assay type: functional, organism-based; conditions: Human alphaherpesvirus 1, KOS
Procedure, shortened: (§1)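 Confluent cell monolayers (Vero, HeLa, HEL or MDCK, as named in each line) were infected with 100 CCID50 of virus while exposed to a range of compound concentrations. Cytopathicity was scored once it was complete in untreated infected controls.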

[2] = test system: Cytomegalovirus; test: Antiviral activity against Cytomegalovirus Davis infected in human HEL cells assessed as reduction in virus plaque formation; assay type: functional, organism-based; conditions: Human betaherpesvirus 5, Davis
Procedure, shortened: (§2)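 Confluent HEL fibroblasts were inoculated with 100 PFU of CMV at graded compound concentrations. Plaques were counted once formation was complete in untreated infected controls.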

[3] = test system: Human alphaherpesvirus 1; test: Antiviral activity against thymidine kinase negative […] Herpes simplex virus-1 KOS infected in human HEL cells assessed as reduction in virus-induced cytopathogenicity; assay type: functional, organism-based; conditions: Human alphaherpesvirus 1, KOS; procedure, shortened: as §1
[4] = Cytotoxicity against human HeLa cells assessed as morphological changes; assay type: cell-based
[5] = test system: Coxsackievirus B4; test: Antiviral activity against Coxsackievirus B4 infected in human HeLa cells assessed as reduction in virus-induced cytopathogenicity; assay type: functional, organism-based; conditions: Enterovirus B; procedure, shortened: as §1
[6] = test system: Mammalian orthoreovirus 1; test: Antiviral activity against Reovirus-1 infected in african green monkey Vero cells assessed as reduction in virus-induced cytopathogenicity; assay type: functional, organism-based; conditions: Mammalian orthoreovirus 1, Vero
Procedure, shortened: (§3)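 Confluent Vero monolayers in 96-well plates were inoculated with 100 CCID50 of virus together with varying compound concentrations. Cytopathicity was scored once it was complete in untreated virus-infected control cultures.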

[7] = test system: Felid alphaherpesvirus 1; test: Antiviral activity against Feline Herpes virus infected in cat CRFK cells assessed as inhibition of virus-induced cytopathic effect by MTS assay; assay type: functional, organism-based; conditions: Felid alphaherpesvirus 1, CRFK
[8] = Cytotoxicity against MDCK cells assessed as morphological changes; assay type: cell-based, Canis lupus familiaris; conditions: dog
[9] = test system: Vesicular stomatitis virus; test: Antiviral activity against Vesicular stomatitis virus infected in human HEL cells assessed as reduction in virus-induced cytopathogenicity; assay type: functional, organism-based; procedure, shortened: as §1
[10] = test system: Influenza B virus; test: Antiviral activity against Influenza B virus infected in MDCK cells assessed as reduction in virus-induced cytopathogenicity; assay type: functional, organism-based; procedure, shortened: as §1
[11] = test system: Vesicular stomatitis virus; test: Antiviral activity against Vesicular stomatitis virus infected in human HeLa cells assessed as reduction in virus-induced cytopathogenicity; assay type: functional, organism-based; procedure, shortened: as §1
[12] = test system: Punta Toro virus; test: Antiviral activity against Punta Toro virus infected in african green monkey Vero cells assessed as reduction in virus-induced cytopathogenicity; assay type: functional, organism-based; procedure, shortened: as §1
[13] = test system: Human alphaherpesvirus 3; test: Antiviral activity against thymidine kinase positive Varicella-zoster virus OKA infected in human HEL cells assessed as reduction in virus plaque formation; assay type: functional, cell-based, Human herpesvirus 3 strain Oka vaccine; conditions: Human alphaherpesvirus 3, OKA
Procedure, shortened: (§4)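 Confluent HEL fibroblast cultures received 20 PFU of VZV together with varying compound concentrations. Plaque formation was read when it reached completion in untreated virus controls.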

[14] = test system: Influenza A virus; test: Antiviral activity against Influenza A virus H1N1 infected in MDCK cells assessed as reduction in virus-induced cytopathogenicity; assay type: functional, organism-based; procedure, shortened: as §1
[15] = test system: Respiratory syncytial virus; test: Antiviral activity against Respiratory syncytial virus Long infected in human HeLa cells assessed as reduction in virus-induced cytopathogenicity; assay type: functional, organism-based; procedure, shortened: as §1
[16] = test system: Cytomegalovirus; test: Antiviral activity against Cytomegalovirus AD-169 infected in human HEL cells assessed as reduction in virus plaque formation; assay type: functional, organism-based; conditions: Human betaherpesvirus 5, AD-169, HEL; procedure, shortened: as §2
[17] = Cytotoxicity against african green monkey Vero cells assessed as morphological changes; assay type: cell-based; conditions: chlorocebus sabaeus
[18] = test system: Feline coronavirus; test: Antiviral activity against Feline coronavirus infected in cat CRFK cells assessed as inhibition of virus-induced cytopathic effect by MTS assay; assay type: functional, organism-based; conditions: Alphacoronavirus 1, CRFK
[19] = test system: Influenza A virus; test: Antiviral activity against Influenza A virus […] infected in MDCK cells assessed as reduction in virus-induced cytopathogenicity; assay type: functional, organism-based; procedure, shortened: as §1
[20] = test system: Coxsackievirus B4; test: Antiviral activity against Coxsackievirus B4 infected in african green monkey Vero cells assessed as reduction in virus-induced cytopathogenicity; assay type: functional, organism-based; conditions: Enterovirus B; procedure, shortened: as §1
[21] = Cytotoxicity against human HEL cells assessed as morphological changes; assay type: cell-based
[22] = test system: Human respirovirus 3; test: Antiviral activity against Parainfluenza virus 3 infected in african green monkey Vero cells assessed as reduction in virus-induced cytopathogenicity; assay type: functional, organism-based; conditions: Human respirovirus 3, Vero; procedure, shortened: as §3
[23] = test system: Human alphaherpesvirus 3; test: Antiviral activity against thymidine kinase negative Varicella-zoster virus 07-1 infected in human HEL cells assessed as reduction in the virus plaque formation; assay type: functional, organism-based; conditions: Human alphaherpesvirus 3, 07-1, HEL; procedure, shortened: as §4
[24] = Cytotoxicity against cat CRFK cells assessed as cell viability by MTS assay; assay type: cell-based, Felis catus
[25] = test system: Human alphaherpesvirus 2; test: Antiviral activity against Herpes simplex virus-2 G infected in human HEL cells assessed as reduction in virus-induced cytopathogenicity; assay type: functional, organism-based; conditions: Human alphaherpesvirus 2, strain G; procedure, shortened: as §1
[26] = test system: Sindbis virus; test: Antiviral activity against Sindbis virus infected in african green monkey Vero cells assessed as reduction in virus-induced cytopathogenicity; assay type: functional, organism-based; procedure, shortened: as §1

CCCc1nc(N)[nH]c(=O)c1Br
> 100 µM: EC50 [1] | EC50 [2] | EC50 [3] | MCC [4] | EC50 [5] | EC50 [6] | EC50 [7] | MCC [8] | EC50 [9] | EC50 [10] | EC50 [11] | EC50 [12] | EC50 [13] | EC50 [14] | EC50 [15] | EC50 [16] | MCC [17] | EC50 [18] | EC50 [19] | EC50 [20] | MCC [21] | EC50 [22] | EC50 [23] | MCC [24] | EC50 [25] | EC50 [26]

CCCCc1nc(N)[nH]c(=O)c1Br
≥ 100 µM: MCC [21]
> 100 µM: EC50 [1] | EC50 [3] | EC50 [6] | EC50 [7] | MCC [8] | EC50 [9] | EC50 [10] | EC50 [12] | EC50 [14] | MCC [17] | EC50 [18] | EC50 [19] | EC50 [20] | EC50 [22] | MCC [24] | EC50 [25] | EC50 [26]
> 20 µM: EC50 [2] | EC50 [5] | EC50 [13] | EC50 [15] | EC50 [16] | EC50 [23]
100 µM: MCC [4]
10 µM: EC50 [11]

CCCCCc1nc(N)[nH]c(=O)c1Br
> 100 µM: EC50 [1] | EC50 [3] | EC50 [6] | EC50 [7] | MCC [8] | EC50 [9] | EC50 [10] | EC50 [12] | EC50 [14] | MCC [17] | EC50 [18] | EC50 [19] | EC50 [20] | EC50 [22] | MCC [24] | EC50 [25] | EC50 [26]
2 µM: EC50 [11]
20 µM: MCC [4]
> 20 µM: MCC [21]
> 4 µM: EC50 [2] | EC50 [5] | EC50 [13] | EC50 [15] | EC50 [16] | EC50 [23]

Nc1nc(CCc2ccccc2)c(Br)c(=O)[nH]1
> 100 µM: EC50 [1] | EC50 [2] | EC50 [3] | MCC [4] | EC50 [5] | EC50 [6] | EC50 [7] | MCC [8] | EC50 [9] | EC50 [10] | EC50 [11] | EC50 [12] | EC50 [13] | EC50 [14] | EC50 [15] | EC50 [16] | MCC [17] | EC50 [18] | EC50 [19] | EC50 [20] | MCC [21] | EC50 [22] | EC50 [23] | MCC [24] | EC50 [25] | EC50 [26]

CC(C)(O)Cc1nc(N)[nH]c(=O)c1Br
> 100 µM: EC50 [1] | EC50 [2] | EC50 [3] | MCC [4] | EC50 [5] | EC50 [6] | EC50 [7] | MCC [8] | EC50 [9] | EC50 [10] | EC50 [12] | EC50 [14] | EC50 [15] | MCC [17] | EC50 [18] | EC50 [19] | EC50 [20] | MCC [21] | EC50 [22] | MCC [24] | EC50 [25] | EC50 [26]
45 µM: EC50 [11]
100 µM: EC50 [13] | EC50 [16]
79.5 µM: EC50 [23]

Nc1nc(CC(O)c2ccc(Cl)cc2)c(Br)c(=O)[nH]1 (stereo not drawn)
45 µM: EC50 [11]
> 100 µM: EC50 [1] | EC50 [3] | MCC [4] | EC50 [5] | EC50 [6] | EC50 [7] | MCC [8] | EC50 [9] | EC50 [10] | EC50 [12] | EC50 [14] | EC50 [15] | MCC [17] | EC50 [18] | EC50 [19] | EC50 [20] | MCC [21] | EC50 [22] | MCC [24] | EC50 [25] | EC50 [26]
100 µM: EC50 [2] | EC50 [13] | EC50 [16] | EC50 [23]

Nc1nc(CC(O)c2ccccc2C(F)(F)F)c(Br)c(=O)[nH]1 (stereo not drawn)
> 100 µM: EC50 [1] | EC50 [2] | EC50 [3] | MCC [4] | EC50 [5] | EC50 [6] | EC50 [7] | MCC [8] | EC50 [9] | EC50 [10] | EC50 [11] | EC50 [12] | EC50 [13] | EC50 [14] | EC50 [15] | EC50 [16] | MCC [17] | EC50 [18] | EC50 [19] | EC50 [20] | MCC [21] | EC50 [22] | EC50 [23] | MCC [24] | EC50 [25] | EC50 [26]

COc1ccc(/C=C/c2nc(N)[nH]c(=O)c2Br)cc1OC
> 20 µM: EC50 [10] | EC50 [14] | EC50 [19]
> 100 µM: EC50 [1] | EC50 [2] | EC50 [3] | MCC [4] | EC50 [5] | EC50 [6] | EC50 [7] | EC50 [9] | EC50 [12] | EC50 [13] | EC50 [15] | EC50 [16] | MCC [17] | EC50 [18] | EC50 [20] | MCC [21] | EC50 [22] | EC50 [23] | MCC [24] | EC50 [25] | EC50 [26]
45 µM: EC50 [11]
100 µM: MCC [8]
